Assay results as given in paper PMC2888972 (Molecular cancer therapeutics, 2009).
Where two headings read alike, the source gives them in different places.

Key:
Experiment in all cases: Growth inhibition assay
Type in all cases: cell-based, human
Caki-1 cancer = conditions: for efficacy (maximum growth inhibition observed): 1 to 12.5 µmol/L; for EC50: read-out: potency (EC50, concentration needed to induce half maximal efficacy)
Procedure, shortened: (§1)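 Stock is 0.01 mol/L in DMSO, kept at −20°C under subdued light. Cells get 1–12.5 µmol/L or equal-volume DMSO, in triplicate, for 48 h. Growth index is mean treated OD over mean control OD, plotted against concentration. Maximal inhibition comes by nonlinear regression from plots of 2–3 independent experiments.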

HK-2 normal = conditions: 48 h; for efficacy (maximum growth inhibition observed): 1 to 12.5 µmol/L; for EC50: read-out: potency (EC50, concentration needed to induce half maximal efficacy)
Procedure, shortened: as §1

RTC91696 normal = conditions: RTC91696 normal, 48 h, single experiments; for efficacy (maximum growth inhibition observed): 1 to 12.5 µmol/L; for EC50: read-out: potency (EC50, concentration needed to induce half maximal efficacy)
786-O cancer = conditions: for efficacy (maximum growth inhibition observed): 48 h, 1 to 12.5 µmol/L; for EC50: read-out: potency (EC50, concentration needed to induce half maximal efficacy), 48 h
Procedure, shortened: as §1

CC1(C)CC(C)(C)c2cc(NC(=O)Nc3ccc([N+](=O)[O-])cc3)ccc2S1 [SHetC2]
efficacy (maximum growth inhibition observed) (Caki-1 cancer; Caki-1 cancer, 48 h): 85.71% ± 4.53% | EC50 (Caki-1 cancer; Caki-1 cancer, 48 h): 4.91 ± 0.29 µM | efficacy (maximum growth inhibition observed) (HK-2 normal; HK-2 normal): 52.67% ± 1.84% | EC50 (HK-2 normal; HK-2 normal): 4.47 ± 0.49 µM | efficacy (maximum growth inhibition observed) (RTC91696 normal): 52.31% ± 7.38% | EC50 (RTC91696 normal): 7.67 ± 0.49 µM | efficacy (maximum growth inhibition observed) (786-O cancer): 78.53% ± 6.11% | EC50 (786-O cancer): 7.48 ± 0.34 µM

COC(=O)c1ccc(NC(=O)Nc2ccc3c(c2)C(C)(C)CC(C)(C)S3)cc1 [SHetD3]
efficacy (maximum growth inhibition observed) (Caki-1 cancer; Caki-1 cancer, 48 h): 56.99% ± 12.12% | EC50 (Caki-1 cancer; Caki-1 cancer, 48 h): 7.14 ± 0.22 µM | efficacy (maximum growth inhibition observed) (HK-2 normal; HK-2 normal): 26.37% ± 0.22% | EC50 (HK-2 normal; HK-2 normal): 6.91 ± 0.66 µM | efficacy (maximum growth inhibition observed) (RTC91696 normal): 46.27% ± 0.95% | EC50 (RTC91696 normal): 9.42 ± 0.43 µM | efficacy (maximum growth inhibition observed) (786-O cancer): 61.52% ± 1.44% | EC50 (786-O cancer): 7.15 ± 0.81 µM

COC(=O)c1ccc(NC(=S)Nc2ccc3c(c2)C(C)(C)CC(C)(C)S3)cc1 [SHetD4]
efficacy (maximum growth inhibition observed) (Caki-1 cancer; Caki-1 cancer, 48 h): 38.67% ± 1.50% | EC50 (Caki-1 cancer; Caki-1 cancer, 48 h): 7.56 ± 0.15 µM | efficacy (maximum growth inhibition observed) (HK-2 normal; HK-2 normal): 43.67% ± 0.44% | EC50 (HK-2 normal; HK-2 normal): 7.42 ± 0.2 µM | efficacy (maximum growth inhibition observed) (RTC91696 normal): 37.74% ± 6.61% | EC50 (RTC91696 normal): 5.36 ± 0.6 µM | efficacy (maximum growth inhibition observed) (786-O cancer): 44.55% ± 17.56% | EC50 (786-O cancer): 5.08 ± 0.71 µM

COC(=O)c1cccc(NC(=S)Nc2ccc3c(c2)C(C)(C)CC(C)(C)S3)c1 [SHetD5]
efficacy (maximum growth inhibition observed) (Caki-1 cancer; Caki-1 cancer, 48 h): 34.10% ± 1.20% | EC50 (Caki-1 cancer; Caki-1 cancer, 48 h): 7.22 ± 0.25 µM | efficacy (maximum growth inhibition observed) (HK-2 normal; HK-2 normal): 47.97% ± 1.00% | EC50 (HK-2 normal; HK-2 normal): 4.96 ± 0.25 µM | efficacy (maximum growth inhibition observed) (786-O cancer): 41.80% ± 16.91% | EC50 (786-O cancer): 5.14 ± 0.7 µM

CC1=C(/C=C/C(C)=C/C=C/C(C)=C/C(=O)O)C(C)(C)CCC1 [t-RA, trans-retinoic acid, reference compound]
efficacy (maximum growth inhibition observed) (Caki-1 cancer; Caki-1 cancer, 48 h): 6.46% ± 9.40% | EC50 (Caki-1 cancer; Homo sapiens, CAKI-1, 48 h): 4.64 ± 1.14 µM | efficacy (maximum growth inhibition observed) (HK-2 normal; HK-2 normal): 15.81% ± 0.47% | EC50 (HK-2 normal; Homo sapiens): 6.28 ± 2.19 µM | efficacy (maximum growth inhibition observed) (786-O cancer): 0.00% ± 1.43%
